Assay results from ChEMBL document CHEMBL3351928, “Discovery of clinical candidate 1-(4-(3-(4-(1H-benzo[d]imidazole-2-carbonyl)phenoxy)pyrazin-2-yl)piperidin-1-yl)ethanone (AMG 579), a potent, selective, and efficacious inhibitor of phosphodiesterase 10A (PDE10A)” (J Med Chem, 2014).

What was measured:
Rattus norvegicus [1] = test: Target occupancy of PDE10A in Sprague-Dawley rat striatum at 10 mg/kg, po administered as single dose measured 1 hr post dosing and 10 mins post iv dosing of tracer by LC-MS/MS method; format: functional
[2] = Metabolic stability in rat liver microsomes assessed as clearance at 1 uM in presence of NADPH at 37 degC incubated for 30 mins; format: ADME; settings: read-out: CLH
[3] = Metabolic stability in human liver microsomes assessed as clearance at 1 uM in presence of NADPH at 37 degC incubated for 30 mins; format: ADME; settings: read-out: CLH
[4] = Half life in dog at 0.5 mg/kg, iv; format: ADME, organism-based, Canis lupus familiaris; set-up: dose 0.5 mg/kg, route intravenous; settings: in vivo
Phosphodiesterase 3 = Phosphodiesterase 3 (Homo sapiens, UniProt Q14432+Q13370); test: Inhibition of PDE3 (unknown origin); format: protein assay
[5] = biological target: Dual 3',5'-cyclic-AMP and -GMP phosphodiesterase 11A (Homo sapiens, UniProt Q9HCR9); test: Inhibition of PDE11 (unknown origin)
Dual 3',5'-cyclic-AMP and -GMP phosphodiesterase 11A, sequence (Q9HCR9 whole entry): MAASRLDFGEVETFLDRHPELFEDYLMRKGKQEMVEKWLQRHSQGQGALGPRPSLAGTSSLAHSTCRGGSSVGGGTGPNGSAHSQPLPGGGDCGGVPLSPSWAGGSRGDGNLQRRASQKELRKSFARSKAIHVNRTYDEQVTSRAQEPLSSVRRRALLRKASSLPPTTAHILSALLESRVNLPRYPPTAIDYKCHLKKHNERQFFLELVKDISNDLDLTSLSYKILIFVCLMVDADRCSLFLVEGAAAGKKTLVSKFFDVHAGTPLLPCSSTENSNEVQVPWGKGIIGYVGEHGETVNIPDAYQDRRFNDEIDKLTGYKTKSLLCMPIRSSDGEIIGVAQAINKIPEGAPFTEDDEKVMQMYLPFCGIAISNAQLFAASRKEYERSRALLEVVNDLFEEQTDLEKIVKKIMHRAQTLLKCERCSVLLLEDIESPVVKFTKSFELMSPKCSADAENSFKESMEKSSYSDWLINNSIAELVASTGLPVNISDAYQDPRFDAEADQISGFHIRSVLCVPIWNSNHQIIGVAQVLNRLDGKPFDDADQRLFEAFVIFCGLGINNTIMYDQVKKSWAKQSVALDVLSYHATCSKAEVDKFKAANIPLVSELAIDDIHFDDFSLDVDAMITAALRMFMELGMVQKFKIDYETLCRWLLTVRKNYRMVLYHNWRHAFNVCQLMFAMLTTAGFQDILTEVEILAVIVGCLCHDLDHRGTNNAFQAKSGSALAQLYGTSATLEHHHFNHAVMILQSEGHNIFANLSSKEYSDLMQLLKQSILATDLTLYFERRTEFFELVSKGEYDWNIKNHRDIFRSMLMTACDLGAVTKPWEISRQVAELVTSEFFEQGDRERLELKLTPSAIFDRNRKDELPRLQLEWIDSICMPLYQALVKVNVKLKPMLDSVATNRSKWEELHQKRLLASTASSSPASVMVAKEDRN

Phosphodiesterase 7 = Phosphodiesterase 7 (Homo sapiens, UniProt Q13946+Q9NP56); test: Inhibition of PDE7 (unknown origin); format: protein assay
[6] = Clearance in rat at 2 mg/kg, iv; format: ADME, organism-based; set-up: dose 2 mg/kg, route intravenous; settings: in vivo
[7] = Half life in non-human primates at 0.5 mg/kg, po; format: ADME, organism-based; set-up: dose 0.5 mg/kg, route oral; settings: monkey, in vivo
Phosphodiesterase 6 = test: Inhibition of PDE6 (unknown origin); format: protein assay, Homo sapiens
[8] = Half life in rat at 2 mg/kg, iv; format: ADME, organism-based; set-up: dose 2 mg/kg, route intravenous; settings: in vivo
Rattus norvegicus [9] = test: Reversal of PCP-induced hyperlocomotor activity in Sprague-Dawley rat assessed as effect on locomotor activity administered orally 1 hr before PCP dosing and measured at 10 mins intervals over 2 hrs period; format: functional; settings: po, read-out: MED
Procedure, shortened: (§1)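 Adult male Sprague-Dawley rats (250–280 g) were first acclimated to the test cage for 60 min. They then received oral doses of 0.1, 0.3, 1 or 3 mg/kg, n = 10. After 1 h they were given PCP 8 mg/kg subcutaneously. Photobeam breaks were collected at 10 min intervals and compiled over 2 h. Groups were compared with vehicle by one-way ANOVA followed by Dunnett's test, and the minimum effective dose was determined.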

[10] = Half life in dog at 1 mg/kg, po; format: ADME, organism-based, Canis lupus familiaris; set-up: dose 1 mg/kg, route oral; settings: in vivo
[11] = Half life in non-human primates at 0.5 mg/kg, iv; format: ADME, organism-based; set-up: dose 0.5 mg/kg, route intravenous; settings: monkey, in vivo
[12] = Oral bioavailability in dog at 1 mg/kg; format: ADME, organism-based, Canis lupus familiaris; settings: in vivo
[13] = AUC in dog at 1 mg/kg, po; format: ADME, organism-based, Canis lupus familiaris; set-up: dose 1 mg/kg, route oral; settings: plasma
[14] = (§2) Oral bioavailability in rat at 10 mg/kg; format: ADME, organism-based; settings: in vivo
[15] = Half life in rat at 10 mg/kg, po; format: ADME, organism-based; set-up: dose 10 mg/kg, route oral; settings: in vivo
[16] = biological target: cGMP-dependent 3',5'-cyclic phosphodiesterase (Homo sapiens, UniProt O00408); test: Inhibition of PDE2 (unknown origin)
cGMP-dependent 3',5'-cyclic phosphodiesterase, sequence (O00408 whole entry): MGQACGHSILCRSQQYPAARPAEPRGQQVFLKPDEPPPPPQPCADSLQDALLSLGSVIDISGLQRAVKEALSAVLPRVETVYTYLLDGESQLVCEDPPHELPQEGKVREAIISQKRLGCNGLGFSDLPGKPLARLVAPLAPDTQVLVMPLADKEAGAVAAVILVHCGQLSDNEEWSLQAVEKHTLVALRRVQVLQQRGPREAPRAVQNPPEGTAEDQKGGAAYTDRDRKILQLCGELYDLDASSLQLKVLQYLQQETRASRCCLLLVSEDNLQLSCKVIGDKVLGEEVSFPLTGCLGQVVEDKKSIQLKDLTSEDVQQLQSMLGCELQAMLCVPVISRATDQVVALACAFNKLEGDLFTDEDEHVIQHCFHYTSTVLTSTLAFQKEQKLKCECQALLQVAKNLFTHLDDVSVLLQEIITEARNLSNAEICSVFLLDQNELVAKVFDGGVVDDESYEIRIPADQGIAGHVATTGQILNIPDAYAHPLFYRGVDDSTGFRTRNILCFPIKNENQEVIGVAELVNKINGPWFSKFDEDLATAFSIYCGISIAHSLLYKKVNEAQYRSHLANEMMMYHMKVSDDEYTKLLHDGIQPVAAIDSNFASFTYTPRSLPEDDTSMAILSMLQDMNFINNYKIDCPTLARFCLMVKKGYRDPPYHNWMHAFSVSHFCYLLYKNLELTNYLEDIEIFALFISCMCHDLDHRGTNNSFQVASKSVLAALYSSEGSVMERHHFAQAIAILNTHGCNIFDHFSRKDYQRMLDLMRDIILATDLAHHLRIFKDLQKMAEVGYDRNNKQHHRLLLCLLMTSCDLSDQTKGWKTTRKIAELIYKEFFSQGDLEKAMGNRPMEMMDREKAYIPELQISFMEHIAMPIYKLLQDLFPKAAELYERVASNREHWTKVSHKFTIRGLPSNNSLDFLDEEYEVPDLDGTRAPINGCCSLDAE

[17] = biological target: cGMP-specific 3',5'-cyclic phosphodiesterase (Canis lupus familiaris, UniProt O77746); test: Inhibition of PDE5 (unknown origin); set-up: species or system Homo sapiens
[18] = AUC in non-human primates at 0.5 mg/kg, iv; format: ADME, organism-based; set-up: dose 0.5 mg/kg, route intravenous; settings: monkey, plasma
Rattus norvegicus [19] = test: Target occupancy of PDE10A in Sprague-Dawley rat striatum measured 1 hr post dosing and 10 mins post iv dosing of tracer by LC-MS/MS method; format: functional, organism-based
Procedure, shortened: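 Sprague-Dawley rats received oral doses of 0.1, 0.3, 1, 3, 10 and 30 mg/kg, n = 4 per dose. Tissue was taken 1 h after dosing and 10 min after IV tracer. Striatal tracer was compared with thalamic tracer by LC-MS/MS. An occupancy EC50 was calculated against total plasma concentration.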

[20] = Volume of distribution at steady state in non-human primates at 0.5 mg/kg, iv; format: ADME, organism-based; set-up: dose 0.5 mg/kg, route intravenous; settings: monkey, in vivo, read-out: Vdss
[21] = AUC in non-human primates at 0.5 mg/kg, po; format: ADME, organism-based; set-up: dose 0.5 mg/kg, route oral; settings: monkey, plasma
[22] = Clearance in dog at 0.5 mg/kg, iv; format: ADME, organism-based, Canis lupus familiaris; set-up: dose 0.5 mg/kg, route intravenous; settings: in vivo
Rattus norvegicus [23] = test: Effect on locomotor activity in orally dosed Sprague-Dawley rat measured at 10 mins intervals over 2 hrs period; format: ADME, organism-based; settings: in vivo, po; procedure, shortened: as §1
[24] = biological target: High affinity cGMP-specific 3',5'-cyclic phosphodiesterase 9A (Homo sapiens, UniProt O76083); test: Inhibition of PDE9 (unknown origin)
High affinity cGMP-specific 3',5'-cyclic phosphodiesterase 9A, sequence (O76083 whole entry): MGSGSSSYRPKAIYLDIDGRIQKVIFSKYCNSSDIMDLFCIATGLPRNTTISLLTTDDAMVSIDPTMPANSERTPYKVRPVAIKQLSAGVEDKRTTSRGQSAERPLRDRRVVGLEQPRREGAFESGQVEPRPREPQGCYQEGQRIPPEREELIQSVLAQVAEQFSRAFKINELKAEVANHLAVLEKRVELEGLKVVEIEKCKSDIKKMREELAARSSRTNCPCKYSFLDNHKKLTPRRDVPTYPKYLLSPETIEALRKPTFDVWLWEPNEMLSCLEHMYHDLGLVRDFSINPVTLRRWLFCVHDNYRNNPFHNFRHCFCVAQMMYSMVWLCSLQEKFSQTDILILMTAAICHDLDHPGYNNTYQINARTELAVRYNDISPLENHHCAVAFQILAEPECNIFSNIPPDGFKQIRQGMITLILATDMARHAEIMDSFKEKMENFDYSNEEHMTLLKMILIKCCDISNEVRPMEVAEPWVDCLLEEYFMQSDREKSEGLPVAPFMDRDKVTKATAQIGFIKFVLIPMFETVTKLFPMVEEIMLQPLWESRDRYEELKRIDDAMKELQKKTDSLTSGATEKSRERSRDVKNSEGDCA

[25] = Oral bioavailability in non-human primates at 0.5 mg/kg; format: ADME, organism-based; settings: monkey, in vivo
[26] = biological target: cAMP and cAMP-inhibited cGMP 3',5'-cyclic phosphodiesterase 10A (Homo sapiens, UniProt Q9Y233); test: Inhibition of human recombinant PDE10A using cAMP as substrate incubated for 30 mins prior to substrate addition measured after 3 hrs to overnight by IMAP FRET assay
cAMP and cAMP-inhibited cGMP 3',5'-cyclic phosphodiesterase 10A, sequence (Q9Y233 whole entry): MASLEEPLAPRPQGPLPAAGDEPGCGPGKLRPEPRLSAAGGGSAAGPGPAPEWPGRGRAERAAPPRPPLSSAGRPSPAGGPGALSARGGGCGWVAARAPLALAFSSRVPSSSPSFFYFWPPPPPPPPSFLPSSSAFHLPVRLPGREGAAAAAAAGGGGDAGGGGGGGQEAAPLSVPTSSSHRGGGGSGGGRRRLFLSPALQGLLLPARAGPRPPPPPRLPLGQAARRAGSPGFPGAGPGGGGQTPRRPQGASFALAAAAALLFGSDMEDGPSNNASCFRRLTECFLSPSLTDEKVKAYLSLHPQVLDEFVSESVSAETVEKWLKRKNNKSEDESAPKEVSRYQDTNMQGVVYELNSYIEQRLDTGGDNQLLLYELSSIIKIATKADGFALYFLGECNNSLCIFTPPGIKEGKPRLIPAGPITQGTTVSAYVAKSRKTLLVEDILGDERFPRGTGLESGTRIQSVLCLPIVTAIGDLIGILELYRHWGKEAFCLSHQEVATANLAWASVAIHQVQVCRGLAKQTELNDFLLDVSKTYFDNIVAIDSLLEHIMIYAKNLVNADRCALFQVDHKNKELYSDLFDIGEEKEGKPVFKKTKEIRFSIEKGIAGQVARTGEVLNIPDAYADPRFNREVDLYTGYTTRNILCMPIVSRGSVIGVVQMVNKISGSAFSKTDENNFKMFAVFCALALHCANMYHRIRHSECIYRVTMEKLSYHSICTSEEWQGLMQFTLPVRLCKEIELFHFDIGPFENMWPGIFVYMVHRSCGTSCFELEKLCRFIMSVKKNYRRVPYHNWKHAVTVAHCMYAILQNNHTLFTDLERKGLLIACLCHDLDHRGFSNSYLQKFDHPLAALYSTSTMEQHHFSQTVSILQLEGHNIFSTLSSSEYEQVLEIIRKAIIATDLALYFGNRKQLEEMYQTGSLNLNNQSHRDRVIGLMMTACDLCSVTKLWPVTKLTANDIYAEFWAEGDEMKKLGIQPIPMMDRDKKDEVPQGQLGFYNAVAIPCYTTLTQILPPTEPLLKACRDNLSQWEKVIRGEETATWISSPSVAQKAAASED

[27] = AUC in dog at 0.5 mg/kg, iv; format: ADME, organism-based, Canis lupus familiaris; set-up: dose 0.5 mg/kg, route intravenous; settings: plasma
[28] = Volume of distribution at steady state in dog at 0.5 mg/kg, iv; format: ADME, organism-based, Canis lupus familiaris; set-up: dose 0.5 mg/kg, route intravenous; settings: in vivo, read-out: Vdss
Phosphodiesterase 4 = Phosphodiesterase 4 (Homo sapiens, UniProt P27815+Q08499+Q07343+Q08493); test: Inhibition of PDE4 (unknown origin); format: protein assay
Phosphodiesterase 8 = Phosphodiesterase 8 (Homo sapiens, UniProt O95263+O60658); test: Inhibition of PDE8 (unknown origin); format: protein assay
Phosphodiesterase 1 = Phosphodiesterase 1 (Homo sapiens, UniProt P54750+Q01064+Q14123); test: Inhibition of PDE1 (unknown origin); format: protein assay
[29] = Clearance in non-human primates at 0.5 mg/kg, iv; format: ADME, organism-based; set-up: dose 0.5 mg/kg, route intravenous; settings: monkey, in vivo
[30] = Volume of distribution at steady state in rat at 2 mg/kg, iv; format: ADME, organism-based; set-up: dose 2 mg/kg, route intravenous; settings: in vivo, read-out: Vdss
[31] = (§3) AUC in rat at 2 mg/kg, iv; format: ADME, organism-based, Plasma; set-up: dose 2 mg/kg, route intravenous; settings: plasma
[32] = (§4) AUC in rat at 10 mg/kg, po; format: ADME, organism-based, Plasma; set-up: dose 10 mg/kg, route oral; settings: plasma
[33] = Oral bioavailability in dog at 0.5 mg/kg; format: ADME, organism-based, Canis lupus familiaris; settings: in vivo
Rattus norvegicus [34] = test: as §2; format: ADME, organism-based; settings: in vivo
[35] = AUC in dog at 0.5 mg/kg, po; format: ADME, organism-based, Canis lupus familiaris; set-up: dose 0.5 mg/kg, route oral; settings: plasma
Rattus norvegicus [36] = test: as §3; format: ADME, organism-based, Plasma; set-up: dose 2 mg/kg, route intravenous; settings: in vivo
[37] = Half life in dog at 0.5 mg/kg, po; format: ADME, organism-based, Canis lupus familiaris; set-up: dose 0.5 mg/kg, route oral; settings: in vivo
Rattus norvegicus [38] = test: as §4; format: ADME, organism-based, Plasma; set-up: dose 10 mg/kg, route oral; settings: in vivo

| SMILES | Occ (Rattus norvegicus [1]) | microsomal CLint at 1 µM [2] | microsomal CLint at 1 µM [3] | half-life [4] | clearance [6] | half-life [8] | minimal effective dose (Rattus norvegicus [9]) | half-life [11] | bioavailability [14] | half-life [15] | AUC [18] | EC50 (Rattus norvegicus [19]) | Occ (Rattus norvegicus [19]) | Vd [20] | clearance [22] | Activity (Rattus norvegicus [23]) | IC50 [26] | AUC [27] | Vd [28] | Vd [30] | other results |
| --- | --- | --- | --- | --- | --- | --- | --- | --- | --- | --- | --- | --- | --- | --- | --- | --- | --- | --- | --- | --- | --- |
| O=C(c1ccc(Oc2ncccc2C2CCOCC2)cc1)c1nc2ccccc2[nH]1 | 69.2% | > 399 µL/min/mg | 100 µL/min/mg |  |  |  |  |  |  |  |  |  |  |  |  |  |  |  |  |  |  |
| CC(=O)N1CCC(c2nccnc2Oc2ccc(C(=O)c3nc4ccccc4[nH]3)cc2)CC1 | 86.3% | 41 µL/min/mg | 20 µL/min/mg | 6.89 h | 9 mL/min/kg | 3.16 h | 0.3 mg/kg | 1.09 h | 49% | 3.35 h | 3.41 µM·h | 711 nM | Dose-dependent effect | 0.83 L/kg | 1.23 mL/min/kg | Non-toxic | 0.1 nM | 13.7 µM·h | 0.77 L/kg | 0.81 L/kg | IC50 (Phosphodiesterase 3): > 30000 nM; IC50 [5]: > 30000 nM; IC50 (Phosphodiesterase 7): > 30000 nM; half-life [7]: 2.48 h; IC50 (Phosphodiesterase 6): > 30000 nM; half-life [10]: 11 h; bioavailability [12]: 72%; AUC [13]: 16.9 µM·h; IC50 [16]: > 30000 nM; IC50 [17]: > 30000 nM; AUC [21]: 2.4 µM·h; IC50 [24]: > 30000 nM; bioavailability [25]: 71%; IC50 (Phosphodiesterase 4): > 30000 nM; IC50 (Phosphodiesterase 8): > 30000 nM; IC50 (Phosphodiesterase 1): > 30000 nM; clearance [29]: 5.67 mL/min/kg; AUC [31]: 8.31 µM·h; AUC [32]: 19.8 µM·h |
| O=C(c1ccc(Oc2nccnc2C2CCOCC2)cc1)c1nc2ccccc2[nH]1 | 91% | 119 µL/min/mg | 50 µL/min/mg |  | 10.3 mL/min/kg | 4.26 h | 1 mg/kg |  | 22% | 3.99 h |  | 117 nM | Dose-dependent effect |  |  | Non-toxic | 0.8 nM |  |  | 2.27 L/kg | AUC [31]: 7.75 µM·h; AUC [32]: 7.93 µM·h |
| CC(=O)N1CCC(c2cccnc2Oc2ccc(C(=O)c3nc4ccccc4[nH]3)cc2)CC1 | 86.5% | 463 µL/min/mg | 29 µL/min/mg | 7.41 h | 50.5 mL/min/kg | 23.1 h | 0.3 mg/kg | 1.26 h |  | 1.72 h | 1.61 µM·h | 965 nM | Dose-dependent effect | 1.62 L/kg | 0.867 mL/min/kg | Non-toxic | 0.1 nM | 21.5 µM·h | 0.5 L/kg | 31.2 L/kg | bioavailability [33]: 45%; F (Rattus norvegicus [34]): 63%; AUC [35]: 9.59 µM·h; clearance [29]: 13.7 mL/min/kg; AUC (Rattus norvegicus [36]): 1.62 µM·h; half-life [37]: 5.07 h; AUC (Rattus norvegicus [38]): 5.07 µM·h |
